Experimental data taken from ChEMBL document CHEMBL4376883, “Discovery and Optimization of Small Molecules Targeting the Protein-Protein Interaction of Heat Shock Protein 90 (Hsp90) and Cell Division Cycle 37 as Orally Active Inhibitors for the Treatment of Colorectal Cancer” (J Med Chem, 2020).
The source made the active and inactive calls. The calls are words filed in the database; no cut-off is given here.

Tests used:
[1] = Toxicity in human HCT116 cells xenografted BALB/c mouse assessed as effect on heart at 40 to 80 mg/kg, po administered once daily for 21 days measured post-last dose by H and E staining-based imaging analysis; type: organism-based; conditions: in vivo, 504 h
Method in brief: (§1)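 Same xenograft model in BALB/c nude mice with oral daily dosing at 40 or 80 mg/kg in 5% DMSO/saline for 21 days. After sacrifice, organs were fixed in 4% formaldehyde, paraffin-embedded, sectioned at 4 μm and H&E-stained for light-microscopy imaging.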

[2] = Toxicity in human HCT116 cells xenografted BALB/c mouse assessed as effect on spleen at 40 to 80 mg/kg, po administered once daily for 21 days measured post-last dose by H and E staining-based imaging analysis; type: organism-based; conditions: in vivo, 504 h; method in brief: as §1
[3] = Toxicity in human HCT116 cells xenografted BALB/c mouse assessed as effect on lung at 40 to 80 mg/kg, po administered once daily for 21 days measured post-last dose by H and E staining-based imaging analysis; type: organism-based; conditions: in vivo, 504 h; method in brief: as §1
[4] = Toxicity in human HCT116 cells xenografted BALB/c mouse assessed as effect on kidney at 40 to 80 mg/kg, po administered once daily for 21 days measured post-last dose by H and E staining-based imaging analysis; type: organism-based; conditions: in vivo, 504 h; method in brief: as §1
[5] = Toxicity in human HCT116 cells xenografted BALB/c mouse assessed as effect on liver at 40 to 80 mg/kg, po administered once daily for 21 days measured post-last dose by H and E staining-based imaging analysis; type: organism-based; conditions: in vivo, 504 h; method in brief: as §1
[6] = Toxicity in human HCT116 cells xenografted BALB/c mouse assessed as body weight loss at 40 to 80 mg/kg, po administered once daily for 21 days measured at 3 days interval during compound dosing; type: organism-based; conditions: in vivo
Method in brief: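 BALB/c nude mice (6 weeks old) carried flank HCT116 xenografts (1×10^7 cells with Matrigel, 3:1). Dosing started at mean tumor volume 125 mm³: oral 40 or 80 mg/kg daily for 21 days, vehicle 0.9% saline with 5% DMSO. Body weight was recorded every 3 days; n = 6.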

Mus musculus [7] = experiment: In vivo inhibition of HSP90-CDC37 protein-protein interaction in human HCT116 cells xenografted BALB/c mouse assessed as reduction in CDK4 level at 80 mg/kg, po administered once daily for 21 days measured post-last dose by immunohistochemical analysis; type: functional, organism-based
Method in brief: (§2)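 Tumours from the 21-day daily oral xenograft study (40 or 80 mg/kg) were formalin-fixed and cut into 4 µm paraffin sections. Peroxidase quenched with 3% H₂O₂; antigen retrieval by boiling in 10 mM citrate, pH 6.0. Blocked with 3% BSA; anti-CDK4 at 4 °C overnight; secondary 20 min at 37 °C. DAB detection, haematoxylin counterstain, viewed at 200×.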

HCT-116 [8] = experiment: Antitumor activity against human HCT116 cells xenografted in BALB/c mouse assessed as reduction in tumor cells at 40 mg/kg, po administered once daily for 21 days measured post-last dose by H and E staining-based imaging analysis; type: functional, organism-based
Method in brief: (§3)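 1×10^7 HCT116 cells mixed 3:1 with Matrigel were injected into the flanks of 6-week-old BALB/c nude mice, which were randomised into groups. Dosing started at mean tumour volume 125 mm³: daily oral gavage for 21 days in 0.9% saline with 5% DMSO at 40 or 80 mg/kg. Tumour volume measured daily by calipers (length×width²/2); n = 6. Tumours fixed in 4% formaldehyde, paraffin-embedded, 4 µm H&E sections.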

Heat shock protein HSP90 [9] = target: T1, Heat shock protein HSP90 (Homo sapiens, UniProt P07900+P08238); experiment: Binding affinity to recombinant full-length 15N-labelled HSP90 N-terminal domain (9 to 236 residues) (unknown origin) expressed in Escherichia coli BL21 (DE3) at 250 to 500 uM by 15N 1H HSQC spectra analysis
[10] = target: T2, Heat shock protein HSP 90-beta/Hsp90 co-chaperone Cdc37 (Homo sapiens) (UniProt P08238+Q16543); experiment: Inhibition of His-tagged HSP90/GST-tagged Cdc37 (unknown origin) protein-protein interaction at 100 uM measured after 1 hr by HTRF assay relative to control; type: protein-complex assay
Method in brief: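 His-Hsp90 and GST-Cdc37 were premixed at a final 80 nM in PBS with 200 mM KF, pH 7.4. Compound was added and the mix incubated 1 h at 37 °C, then read by HTRF. Inhibition rate was taken at 100 μM compound.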

Heat shock protein HSP90 [11] = target: T1, Heat shock protein HSP90; experiment: Binding affinity to recombinant […] HSP90 N-terminal domain (9 to 236 residues) (unknown origin) expressed in Escherichia coli BL21 (DE3) at 100 uM by STD NMR spectra analysis
Method in brief: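 STD NMR: 100 µM compound with 5 µM Hsp90 in 20 mM sodium phosphate, 150 mM NaCl, 5% DMSO, pH 7.4. Three independent experiments.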

HCT-116 [12] = experiment: Antitumor activity against human HCT116 cells xenografted in BALB/c mouse assessed as tumor growth inhibition at 40 mg/kg, po administered once daily for 21 days; type: functional, organism-based; method in brief: as §3
HCT-116 [13] = experiment: Antitumor activity against human HCT116 cells xenografted in BALB/c mouse assessed as reduction in tumor cells at 80 mg/kg, po administered once daily for 21 days measured post-last dose by H and E staining-based imaging analysis; type: functional, organism-based; method in brief: as §3
Mus musculus [14] = experiment: In vivo inhibition of HSP90-CDC37 protein-protein interaction in human HCT116 cells xenografted BALB/c mouse assessed as reduction in CDK4 level at 40 mg/kg, po administered once daily for 21 days measured post-last dose by immunohistochemical analysis; type: functional, organism-based; method in brief: as §2
Heat shock protein HSP90 [15] = target: T1, Heat shock protein HSP90; experiment: Binding affinity to recombinant […] HSP90 N-terminal domain (9 to 236 residues) (unknown origin) expressed in Escherichia coli BL21 (DE3) at 200 uM by NMR spectra analysis
Heat shock protein HSP90 [16] = target: T1, Heat shock protein HSP90; experiment: Binding affinity to recombinant […] HSP90 N-terminal domain (9 to 236 residues) (unknown origin) expressed in Escherichia coli BL21 (DE3) assessed as change in melting temperature by SYPRO dye based thermal shift assay
Method in brief: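 Hsp90 N-terminal domain (10 µM) mixed with compound at 200, 100, 50 or 10 µM in 1× PBS, pH 8.0, with 6× SYPRO Orange. Heated from room temperature to 99 °C at 1 °C/min; fluorescence read at 492 nm excitation and 610 nm emission.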

[17] = target: Heat shock protein HSP 90-alpha (Homo sapiens, UniProt P07900); experiment: Binding affinity to recombinant human full-length HSP90alpha by surface plasmon resonance analysis
[18] = target: T2, Heat shock protein HSP 90-beta/Hsp90 co-chaperone Cdc37 (Homo sapiens); experiment: Inhibition of HSP90-CDC37 protein-protein interaction in human HCT116 cells up to 1 uM measured after 12 hrs by coimmunoprecipitation-based Western blot assay; type: cell-based
Method in brief: (§4)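 HCT116 cells grown to ~90% confluence in 10 cm dishes, exposed to compound or DMSO for 12 h, then washed with ice-cold PBS and lysed in RIPA buffer (50 mM Tris, 150 mM NaCl, 1% NP-40, protease inhibitors, pH 7.4) for 1 h on ice. Hsp90 was immunoprecipitated with protein A/G magnetic beads over 3 h. Western blots probed Hsp90, Cdc37 and CDK4.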

Heat shock protein HSP90 [19] = target: T1, Heat shock protein HSP90; experiment: Inhibition of recombinant full-length HSP90 ATPase activity N-terminal domain (9 to 236 residues) (unknown origin) expressed in Escherichia coli BL21 (DE3) measured after 1 hr by ADP hunter plus assay
[20] = test system: Heat shock protein HSP 90-alpha (Homo sapiens), P07900 [E47A]; experiment: Binding affinity to recombinant […] HSP90 E47A mutant N-terminal domain (9 to 236 residues) (unknown origin) expressed in Escherichia coli BL21 (DE3) at 200 uM by NMR spectra analysis
[21] = test system: Heat shock protein HSP 90-alpha (Homo sapiens), P07900 [R46A]; experiment: Binding affinity to recombinant […] HSP90 R46A mutant N-terminal domain (9 to 236 residues) (unknown origin) expressed in Escherichia coli BL21 (DE3) at 200 uM by NMR spectra analysis
[22] = target: T2, Heat shock protein HSP 90-beta/Hsp90 co-chaperone Cdc37 (Homo sapiens); experiment: Inhibition of HSP90-CDC37 protein-protein interaction in human HCT116 cells measured after 12 hrs by coimmunoprecipitation-based Western blot assay; type: cell-based; method in brief: as §4
Mus musculus [23] = experiment: In vivo inhibition of HSP90-CDC37 protein-protein interaction in human HCT116 cells xenografted BALB/c mouse assessed as reduction in CDK4 level at 40 to 80 mg/kg, po administered once daily for 21 days measured post-last dose by immunohistochemical analysis; type: functional, organism-based; method in brief: as §2
[24] = target: T2, Heat shock protein HSP 90-beta/Hsp90 co-chaperone Cdc37 (Homo sapiens); experiment: Inhibition of HSP90-CDC37 protein-protein interaction in human HCT116 cells assessed as reduction in CDK4 expression up to 10 uM measured after 12 hrs by coimmunoprecipitation-based Western blot assay; type: cell-based; method in brief: as §4
HCT-116 [25] = experiment: Antitumor activity against human HCT116 cells xenografted in po dosed BALB/c mouse assessed as tumor growth inhibition administered once daily for 21 days; type: functional, organism-based; method in brief: as §3
Heat shock protein HSP90 [26] = target: T1, Heat shock protein HSP90; experiment: Binding affinity to HSP90 in human HCT116 cells assessed as change in melting temperature measured after 12 hrs by CETSA; type: cell-based
Method in brief: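 HCT116 cells near 90% confluence were treated 12 h with 20 µM compound or DMSO, then washed and resuspended in PBS. Aliquots heated 3 min at 37–75 °C, freeze-thawed three times in liquid nitrogen and centrifuged. Hsp90 detected by Western blot with β-actin reference; Tm taken from band grey levels. Three independent experiments.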

[27] = test system: Heat shock protein HSP 90-alpha (Homo sapiens), P07900 [Q133A]; experiment: Binding affinity to recombinant […] HSP90 Q133A mutant N-terminal domain (9 to 236 residues) (unknown origin) expressed in Escherichia coli BL21 (DE3) at 200 uM by NMR spectra analysis
HCT-116 [28] = experiment: Antitumor activity against human HCT116 cells xenografted in BALB/c mouse assessed as reduction in tumor cells at 40 to 80 mg/kg, po administered once daily for 21 days measured post-last dose by H and E staining-based imaging analysis; type: functional, organism-based; method in brief: as §3

Row | SMILES | Activity [1] | Activity [2] | Activity [3] | Activity [4] | Activity [5] | Activity [6] | inhibition [10] [%] | Activity (Heat shock protein HSP90 [11]) | Activity (Heat shock protein HSP90 [15]) | ΔTm (Heat shock protein HSP90 [16]) [°C] | also measured
1 | Cc1cc(C)c(S(=O)(=O)N(CC(=O)O)c2ccc(Nc3ccnc(N4CCNCC4)n3)cc2)c(C)c1.Cl | Non-Toxic | Non-Toxic | Non-Toxic | Non-Toxic | Non-Toxic | Non-Toxic |  |  |  |  | 
2 | Cc1cc(C)c(S(=O)(=O)N(CC(=O)O)c2ccc(Nc3ccnc(N4CCCC4)n3)cc2)c(C)c1 |  |  |  |  |  |  | 72.6 | Active | Active | 2.13 | inhibition (Mus musculus [7]): Active; Activity (HCT-116 [8]): inactive; Activity (Heat shock protein HSP90 [9]): Active; TGI (HCT-116 [12]): inactive; Activity (HCT-116 [13]): Active; inhibition (Mus musculus [14]): inactive
3 | Cc1cc(C)n(-c2nc(NN)nc(Nc3ccc(Cl)c(C(F)(F)F)c3)n2)n1 |  |  |  |  |  |  |  |  |  |  | Kd [17]: 4.98 µM
4 | CC(C)c1cc(C(=O)N2Cc3ccc(CN4CCN(C)CC4)cc3C2)c(O)cc1O [ONALESPIB] |  |  |  |  |  |  |  |  |  |  | inhibition [18]: inactive; IC50 (Heat shock protein HSP90 [19]): 150 nM
5 | Cc1cc(C)c(S(=O)(=O)N(CC(=O)O)c2ccc(Nc3ccnc(N4CCCC4)n3)cc2)c(C)c1.[Cl-].[Na+] | Non-Toxic | Non-Toxic | Non-Toxic | Non-Toxic | Non-Toxic | Non-Toxic |  |  |  |  | 
6 | Cc1cc(C)c(S(=O)(=O)N(CC(=O)O)c2ccc(Nc3ccnc(N4CCNCC4)n3)cc2)c(C)c1 |  |  |  |  |  |  | 97.4 | Active | Active | 4.75 | Activity [20]: inactive; Activity [21]: Active; inhibition [22]: Dose-dependent effect; inhibition (Mus musculus [23]): Active; inhibition [24]: Active; TGI (HCT-116 [25]): Dose-dependent effect; ΔTm (Heat shock protein HSP90 [26]): 6.39 °C; Activity [27]: Active; Activity (HCT-116 [28]): Active
